From ChEMBL document CHEMBL1909614, “5-deoxyflavones with cytotoxic activity from Mimosa diplotricha” (2011)

Assays:
Type in all cases: functional
A549 = assay: Antiproliferative activity against human A549 assessed as growth inhibition after 48 hrs by SRB assay; details: A549, 48 h
Method in brief: (§1)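 Cells kept in RPMI 1640 with 10% FBS, nonessential amino acids and penicillin/streptomycin, seeded and cultured overnight. Six wells fixed with 10% TCA at drug addition (T0). Compound exposure 48 h, then TCA fixation, 0.4% SRB in 1% acetic acid 10 min at room temperature, dye dissolved in 10 mM Tris base, OD 515 nm. Growth computed from T0, control and treated readings. GI50 is the concentration giving 50% growth inhibition. Doxorubicin served as positive control.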

AGS = assay: Antiproliferative activity against human AGS assessed as growth inhibition after 48 hrs by SRB assay; method in brief: as §1
PC-3 = assay: Antiproliferative activity against human PC3 assessed as growth inhibition after 48 hrs by SRB assay; details: PC-3, 48 h; method in brief: as §1
HT-29 = assay: Antiproliferative activity against human HT-29 assessed as growth inhibition after 48 hrs by SRB assay; details: HT-29, 48 h; method in brief: as §1

| SMILES | GI50 (A549) [µM] | GI50 (AGS) [µM] | GI50 (PC-3) [µM] | GI50 (HT-29) [µM] |
| --- | --- | --- | --- | --- |
| COc1ccc(-c2oc3c(OC)c(OC)ccc3c(=O)c2OC)cc1O [DIPLOTRIN B] | 2.7 | 1.7 | 20.8 | 7.5 |
| COc1cccc2c1C(=O)c1c(O)c3c(c(O)c1C2=O)C[C@@](O)(C(=O)CO)C[C@@H]3O[C@H]1C[C@H](N)[C@H](O)[C@H](C)O1 [DOXORUBICIN] | 0.27 | 0.01 | 0.09 | 0.12 |
| COc1ccc2c(c1O)COc1c-2oc2c(OC)c(OC)ccc2c1=O | > 10 | > 10 | > 10 | > 10 |

More lines, now with the values ahead:

| GI50 (A549) [µM] | GI50 (AGS) [µM] | GI50 (PC-3) [µM] | GI50 (HT-29) [µM] | SMILES |
| --- | --- | --- | --- | --- |
| 20.3 | 24.8 | 2.3 | 4.1 | COc1cc([C@H]2Oc3cc(-c4cc(=O)c5c(O)cc(O)cc5o4)ccc3O[C@@H]2CO)cc(OC)c1O |
| > 10 | > 10 | > 10 | > 10 | COc1cc(O)c(-c2oc3c(OC)c(OC)ccc3c(=O)c2OC)cc1O [DIPLOTRIN A] |
| > 10 | > 10 | > 10 | > 10 | COc1ccc2c(=O)cc(-c3cc(OC)c(OC)cc3O)oc2c1 [DIPLOTRIN C] |
